Experimental data taken from ChEMBL document CHEMBL1141540, “Design, synthesis, and evaluation of 1-(N-benzylamino)-2-phenyl-3-(1H-1,2,4-triazol-1-yl)propan-2-ols as antifungal agents” (2008).
Converted amounts (≈) assume the structure as drawn.

Key:
[1] = system: Aspergillus fumigatus; test: Antifungal activity against Aspergillus fumigatus AF98003; format: functional
How it was run: (§1)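 Growth-inhibition screen against the named strain, following a previously published protocol. The read-out is MIC80, reported in ng mL⁻¹. Fluconazole and itraconazole served as positive controls.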

[2] = system: Candida albicans; test: Antifungal activity against Candida albicans CA98001; format: functional; how it was run: as §1

Row | SMILES | MIC80 [1] [µg/mL] | MIC80 [2] [µg/mL]
1 | CN(Cc1ccc(C#N)cc1)CC(O)(Cn1cncn1)c1ccc(Cl)cc1Cl (stereo not drawn) | 2.41 (≈ 5.79 µM) | 0.00037 (≈ 0.000889 µM)
2 | CN(Cc1ccc([N+](=O)[O-])cc1)CC(O)(Cn1cncn1)c1ccc(Cl)cc1Cl (stereo not drawn) | 1.96 (≈ 4.49 µM) | 0.0006 (≈ 0.00138 µM)
3 | O=[N+]([O-])c1ccc(CNCC(O)(Cn2cncn2)c2ccc(Cl)cc2Cl)cc1 (stereo not drawn) | 27 (≈ 64 µM) | 0.006 (≈ 0.0142 µM)
4 | CN(Cc1ccc(C(F)(F)F)cc1)CC(O)(Cn1cncn1)c1ccc(Cl)cc1Cl (stereo not drawn) | 21.1 (≈ 46 µM) | 0.03 (≈ 0.0653 µM)
5 | CN(Cc1ccc(N)cc1)CC(O)(Cn1cncn1)c1ccc(Cl)cc1Cl (stereo not drawn) | 2.32 (≈ 5.71 µM) | 0.029 (≈ 0.0714 µM)
6 | OC(CNCc1ccc(C(F)(F)F)cc1)(Cn1cncn1)c1ccc(Cl)cc1Cl (stereo not drawn) | 24 (≈ 54 µM) | 0.024 (≈ 0.0539 µM)
7 | Nc1ccc(CNCC(O)(Cn2cncn2)c2ccc(Cl)cc2Cl)cc1 (stereo not drawn) | 3.06 (≈ 7.8 µM) | 18.8 (≈ 48 µM)
8 | OC(Cn1cncn1)(Cn1cncn1)c1ccc(F)cc1F [FLUCONAZOLE] | – | 0.19 (≈ 0.62 µM)
9 | CCC(C)n1ncn(-c2ccc(N3CCN(c4ccc(OC[C@H]5CO[C@](Cn6cncn6)(c6ccc(Cl)cc6Cl)O5)cc4)CC3)cc2)c1=O (stereo partly drawn) [ITRACONAZOLE] | 0.42 (≈ 0.595 µM) | –
10 | N#Cc1ccc(CNCC(O)(Cn2cncn2)c2ccc(Cl)cc2Cl)cc1 (stereo not drawn) | 4.02 (≈ 9.99 µM) | 0.0028 (≈ 0.00696 µM)
